Results: ChEMBL document CHEMBL1127414 (J Med Chem, 1994)

Assays:
Squalene synthase = biological target: T1, Squalene synthase (Rattus norvegicus, UniProt Q02769); experiment: Tested for inhibition against squalene synthase enzyme in rat liver
T1 sequence (Q02769 whole entry): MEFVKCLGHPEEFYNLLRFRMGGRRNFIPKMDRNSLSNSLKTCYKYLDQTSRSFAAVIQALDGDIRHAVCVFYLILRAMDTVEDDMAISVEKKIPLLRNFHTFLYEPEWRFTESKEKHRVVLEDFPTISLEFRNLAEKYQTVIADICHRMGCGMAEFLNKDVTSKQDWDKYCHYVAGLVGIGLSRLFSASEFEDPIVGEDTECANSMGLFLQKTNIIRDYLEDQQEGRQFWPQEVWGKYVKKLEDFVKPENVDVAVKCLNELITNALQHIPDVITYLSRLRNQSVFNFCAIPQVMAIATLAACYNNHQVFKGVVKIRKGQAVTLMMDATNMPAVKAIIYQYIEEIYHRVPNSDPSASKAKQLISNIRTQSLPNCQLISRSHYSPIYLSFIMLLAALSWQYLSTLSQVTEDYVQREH

[1] = biological target: T2, Squalene synthase (Rattus norvegicus) (UniProt Q02769); experiment: concentration required to inhibit rat liver squalene synthase enzyme relative to control (L-694,599)
T2 sequence (whole entry): T1 sequence (Q02769 whole entry)
Procedure, shortened: (§1)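 Enzyme from rat liver. […] Inhibitors added in DMSO (0.3% final) as 3-fold serial dilutions, usually up to 30 ng/mL (about 40 nM). IC50 read from % inhibition vs log concentration.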

[2] = biological target: T3, Squalene synthase (Mus musculus) (UniProt P53798); experiment: Tested for the effective dose required for the incorporation of [5-3H]-mevalonolactone into cholesterol by in vivo mouse assay by peroral administration; format: functional, organism-based
T3 sequence (whole entry): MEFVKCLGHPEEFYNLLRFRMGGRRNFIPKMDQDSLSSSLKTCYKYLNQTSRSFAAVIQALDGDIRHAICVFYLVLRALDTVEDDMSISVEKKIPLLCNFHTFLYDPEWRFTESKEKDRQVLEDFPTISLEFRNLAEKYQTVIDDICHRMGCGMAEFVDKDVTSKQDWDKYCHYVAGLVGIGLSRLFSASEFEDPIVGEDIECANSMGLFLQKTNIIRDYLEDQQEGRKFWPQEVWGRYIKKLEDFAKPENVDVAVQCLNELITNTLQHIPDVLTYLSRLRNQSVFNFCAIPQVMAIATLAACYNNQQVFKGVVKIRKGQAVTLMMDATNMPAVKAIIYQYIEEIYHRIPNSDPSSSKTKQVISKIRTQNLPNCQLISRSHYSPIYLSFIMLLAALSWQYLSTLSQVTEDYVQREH
Procedure, shortened: (§2)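 Female Swiss Webster mice (~25 g), six per group, dosed po by gavage with inhibitor suspended in 5% emulphor. 30 min later, 0.5 μCi/mouse [5-3H]mevalonolactone in saline given sc. Livers removed 30 min after that and saponified in KOH/EtOH overnight at 55 °C, then petroleum-ether extracted. Nonsaponifiable dpm counted. Compounds first tested at a single dose (typically 12 or 24 mg/kg).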

[3] = biological target: T2, Squalene synthase (Rattus norvegicus); experiment: Concentration required to inhibit rat liver squalene synthase enzyme relative to control (L-694,599); procedure, shortened: as §1
HepG2 [4] = experiment: Concentration required to inhibit cholesterol synthesis in Hep G2 cells relative to control (IC50 of L-694,599); format: functional, Homo sapiens
Procedure, shortened: (§3)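 Hep G2 cells held 2 days in lipoprotein-depleted FBS to stimulate sterol synthesis, then given inhibitor in serum-free medium for 2 h. 15 μCi [5-3H]mevalonate (0.2 mCi/mmol) added for 1 h. Cells washed and saponified, and radioactivity counted by scintillation.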

HepG2 [5] = experiment: Concentration required to inhibit cholesterol synthesis in Hep G2 cells; format: functional, cell-based; settings: Homo sapiens; procedure, shortened: as §3
Mus musculus [6] = experiment: Ability to inhibit the incorporation of [5-3H]-mevalonolactone into cholesterol by in vivo mouse assay by peroral administration at a dose of 24 mg/kg; format: functional; settings: route oral; procedure, shortened: as §2
Mus musculus [7] = experiment: Tested for its ability to inhibit the incorporation of [5-3H]-mevalonolactone into cholesterol by in vivo mouse assay by peroral administration at a dose of 40 mg/kg; format: functional; settings: route oral; procedure, shortened: as §2

| Structure (SMILES) | IC50 (Squalene synthase) [nM] | Relative activity [1] | ED50 [2] [mg/kg] | Relative activity [3] | IC50 (HepG2 [5]) [nM] | Relative activity (HepG2 [4]) | inhibition in vivo at 24 mg/kg (Mus musculus [6]) [%] | inhibition in vivo at 40 mg/kg (Mus musculus [7]) [%] |
| --- | --- | --- | --- | --- | --- | --- | --- | --- |
| C=C(CCC12OC(C(=O)O)C(O)(C(=O)O)C(C(=O)O)(O1)[C@H](OC(=O)SC(C)C)[C@H]2O)[C@@H](OC(C)=O)[C@H](C)Cc1ccccc1 (stereo not given in full) | 3.4 | 0.06 | 14 |  |  |  |  |  |
| C=C(CCC12OC(C(=O)O)C(O)(C(=O)O)C(C(=O)O)(O1)[C@H](OC(=O)CC[C@@H](C)C[C@@H](C)CC)[C@H]2O)[C@@H](OC(C)=O)[C@H](C)Cc1ccccc1 (stereo not given in full) | 0.19 |  |  | 0.74 | 7500 | 0.8 |  |  |
| C=C(CCC12OC(C(=O)O)C(O)(C(=O)O)C(C(=O)O)(O1)[C@H](OC(=O)/C=C/[C@@H](C)C[C@@H](C)CC)[C@H]2O)[C@@H](OC(=O)CC)[C@H](C)Cc1ccccc1 (stereo not given in full) | 0.42 | 0.69 |  |  |  |  | -4 |  |
| C=C(CCC12OC(C(=O)O)C(O)(C(=O)O)C(C(=O)O)(O1)[C@H](OC(=O)NCC13CC4CC(CC(C4)C1)C3)[C@H]2O)[C@@H](OC(C)=O)[C@H](C)Cc1ccccc1 (stereo not given in full) | 0.8 |  | > 24 | 0.46 |  |  | -5 |  |
| C=C(CCC12OC(C(=O)O)C(O)(C(=O)O)C(C(=O)O)(O1)[C@H](OC(=O)/C=C/[C@@H](C)C[C@@H](C)CC)[C@H]2O)C[C@H](C)Cc1ccccc1 (stereo not given in full) | 0.24 | 1.67 |  |  |  |  |  |  |
| C=C(CCC12OC(C(=O)O)C(O)(C(=O)O)C(C(=O)O)(O1)[C@H](OC(=O)CCCC)[C@H]2O)[C@@H](OC(C)=O)[C@H](C)Cc1ccccc1 (stereo not given in full) |  |  | > 24 |  |  |  | 40 |  |
| C=C(CCC12OC(C(=O)O)C(O)(C(=O)O)C(C(=O)O)(O1)[C@H](OC(=O)CCC)[C@H]2O)[C@@H](OC(=O)CC)[C@H](C)Cc1ccccc1 (stereo not given in full) | 8.8 |  |  | 0.03 |  |  | 67 |  |
| C=C(CCC12OC(C(=O)O)C(O)(C(=O)O)C(C(=O)O)(O1)[C@H](OCCCCCCCCOc1ccccc1)[C@H]2O)[C@@H](OC(C)=O)[C@H](C)Cc1ccccc1 (stereo not given in full) | 0.16 | 0.81 |  |  |  |  |  | 4 |
| C=C(CCC12OC(C(=O)O)C(O)(C(=O)O)C(C(=O)O)(O1)[C@H](OC(=O)CCCCCCCCCCOc1ccccc1)[C@H]2O)[C@@H](OC(C)=O)[C@H](C)Cc1ccccc1 (stereo not given in full) | 0.13 |  |  | 1.08 | 2000 | 3.4 | 11 |  |
| C=C(CCC12OC(C(=O)O)C(O)(C(=O)O)C(C(=O)O)(O1)[C@H](OC(=O)CCCCCCCCCCc1ccccc1)[C@H]2O)[C@@H](OC(C)=O)[C@H](C)Cc1ccccc1 (stereo not given in full) | 0.38 |  |  | 0.45 | 8000 | 1.37 | 11 |  |
| C=C(CCC12OC(C(=O)O)C(O)(C(=O)O)C(C(=O)O)(O1)[C@H](O)[C@H]2O)[C@@H](OC(C)=O)[C@H](C)Cc1ccccc1 (stereo not given in full) |  |  | > 24 |  |  |  | 34 |  |
| CC(=O)OC(CCCC12OC(C(=O)O)C(O)(C(=O)O)C(C(=O)O)(O1)[C@H](OC(=O)CC/C=C/C(C)CCCc1ccccc1)[C@H]2O)C(C)Cc1ccccc1 (stereo not given in full) | 0.37 |  |  | 1.38 |  |  |  | 20 |
| CC[C@H](C)C[C@H](C)CCC(=O)O[C@@H]1[C@@H](O)C2(CCCCCCc3ccccc3)OC(C(=O)O)C(O)(C(=O)O)C1(C(=O)O)O2 (stereo not given in full) | 1.8 |  |  | 0.144 |  |  | -2 |  |
| C=C(CCC12OC(C(=O)O)C(O)(C(=O)O)C(C(=O)O)(O1)[C@H](OC(=O)NCCCCCCCCCCCOc1ccccc1)[C@H]2O)[C@@H](OC(C)=O)[C@H](C)Cc1ccccc1 (stereo not given in full) | 0.07 | 1.71 |  |  | 1300 | 0.64 | 56 |  |
| C=C(CCC12OC(C(=O)O)C(O)(C(=O)O)C(C(=O)O)(O1)[C@H](OC(=O)OCCC[C@@H](C)C[C@@H](C)CC)[C@H]2O)[C@@H](OC(C)=O)[C@H](C)Cc1ccccc1 (stereo not given in full) | 0.26 |  |  | 0.77 |  |  | -4 |  |
| C=C(CCC12OC(C(=O)O)C(OCCCCCCCCOc3ccccc3)(C(=O)O)C(C(=O)O)(O1)[C@H](OCCCCCCCCOc1ccccc1)[C@H]2O)[C@@H](OC(C)=O)[C@H](C)Cc1ccccc1 (stereo not given in full) | 8.2 | 0.02 |  |  |  |  |  |  |

More lines, main results first:

| IC50 (Squalene synthase) [nM] | Relative activity [1] | ED50 [2] [mg/kg] | Relative activity [3] | IC50 (HepG2 [5]) [nM] | Structure (SMILES) | Relative activity (HepG2 [4]) | inhibition in vivo at 24 mg/kg (Mus musculus [6]) [%] | inhibition in vivo at 40 mg/kg (Mus musculus [7]) [%] |
| --- | --- | --- | --- | --- | --- | --- | --- | --- |
| 17 | 0.02 |  |  |  | C=C(CCC12OC(C(=O)O)C(OCCCCCCCCCCCC)(C(=O)O)C(C(=O)O)(O1)[C@H](OCCCCCCCCCCCC)[C@H]2O)[C@@H](OC(C)=O)[C@H](C)Cc1ccccc1 (stereo not given in full) |  |  |  |
| 0.79 | 0.15 |  |  | 14000 | C=C(CCC12OC(C(=O)O)C(O)(C(=O)O)C(C(=O)O)(O1)[C@H](OCCCCCCCCCCCCCCCC)[C@H]2O)[C@@H](OC(C)=O)[C@H](C)Cc1ccccc1 (stereo not given in full) | 0.49 |  |  |
| 0.52 |  |  | 0.27 | 2500 | C=C(CCC12OC(C(=O)O)C(O)(C(=O)O)C(C(=O)O)(O1)[C@H](OC(=O)CCCCCCCCCCCCCCC)[C@H]2O)[C@@H](OC(C)=O)[C@H](C)Cc1ccccc1 (stereo not given in full) | 2.2 |  |  |
| 0.2 |  |  | 1.1 | 900 | C=C(CCC12OC(C(=O)O)C(O)(C(=O)O)C(C(=O)O)(O1)[C@H](OC(=O)CCCCCCCCCCCCC)[C@H]2O)[C@@H](OC(C)=O)[C@H](C)Cc1ccccc1 (stereo not given in full) | 6.11 |  |  |
| 0.75 | 0.17 |  |  |  | C=C(CCC12OC(C(=O)O)C(OCCCCCCCCCCCCCC)(C(=O)O)C(C(=O)O)(O1)[C@H](O)[C@H]2O)[C@@H](OC(C)=O)[C@H](C)Cc1ccccc1 (stereo not given in full) |  |  |  |
| 0.81 | 0.16 |  |  |  | C=C(CCC12OC(C(=O)O)C(OCCCCCCCCOc3ccccc3)(C(=O)O)C(C(=O)O)(O1)[C@H](O)[C@H]2O)[C@@H](OC(C)=O)[C@H](C)Cc1ccccc1 (stereo not given in full) |  |  |  |
| 0.28 |  |  | 0.5 |  | C=C(CCC12OC(C(=O)O)C(O)(C(=O)O)C(C(=O)O)(O1)[C@H](OC(=O)NCCCCCCCCCCCCCC)[C@H]2O)[C@@H](OC(C)=O)[C@H](C)Cc1ccccc1 (stereo not given in full) |  | 12 |  |
| 0.17 |  |  | 1.29 | 8800 | C=C(CCC12OC(C(=O)O)C(O)(C(=O)O)C(C(=O)O)(O1)[C@H](OC(=O)NCCCCCCCCCCCC)[C@H]2O)[C@@H](OC(C)=O)[C@H](C)Cc1ccccc1 (stereo not given in full) | 1.02 | 0 |  |
| 1.1 | 0.11 |  |  |  | C=C(CCC12OC(C(=O)O)C(OCCCCCCCCCCCOc3ccccc3)(C(=O)O)C(C(=O)O)(O1)[C@H](O)[C@H]2O)[C@@H](OC(C)=O)[C@H](C)Cc1ccccc1 (stereo not given in full) |  |  |  |
